Test results: ChEMBL document CHEMBL1275429, “Pharmacodynamic characterization of ceftobiprole in experimental pneumonia caused by phenotypically diverse Staphylococcus aureus strains” (Antimicrob Agents Chemother, 2008)
Values after ≈ are worked out from the molar mass of the structure shown.

Columns and labels:
Format in all cases: functional
Staphylococcus aureus [1] = assay: Antimicrobial activity against community acquired methicillin-resistant Staphylococcus aureus 147 by broth microdilution method
Summary of the method: (§1)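 Broth microdilution run in triplicate following CLSI guidelines. Isolates were stored at –80°C in double-strength skim milk and subcultured twice on Trypticase soy agar with 5% sheep blood before testing.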

Staphylococcus aureus [2] = assay: Antimicrobial activity against community acquired methicillin-resistant Staphylococcus aureus 146 by broth microdilution method; summary of the method: as §1
Staphylococcus aureus [3] = assay: Antimicrobial activity against community acquired methicillin-resistant Staphylococcus aureus 144 by broth microdilution method; summary of the method: as §1
Staphylococcus aureus [4] = assay: Antimicrobial activity against hospital acquired methicillin-resistant Staphylococcus aureus 149 by broth microdilution method; summary of the method: as §1
Staphylococcus aureus [5] = assay: Antimicrobial activity against methicillin-susceptible Staphylococcus aureus ATCC 29213 by broth microdilution method; summary of the method: as §1
Staphylococcus aureus [6] = assay: Antimicrobial activity against hospital acquired methicillin-resistant Staphylococcus aureus 152 by broth microdilution method; summary of the method: as §1
Staphylococcus aureus [7] = assay: Antimicrobial activity against methicillin-susceptible Staphylococcus aureus ATCC 25923 by broth microdilution method; summary of the method: as §1
Staphylococcus aureus [8] = assay: Antimicrobial activity against hospital acquired methicillin-resistant Staphylococcus aureus 56 by broth microdilution method; summary of the method: as §1

Structure (SMILES)	MIC (Staphylococcus aureus [1]) [µg/mL]	MIC (Staphylococcus aureus [2]) [µg/mL]	MIC (Staphylococcus aureus [3]) [µg/mL]	MIC (Staphylococcus aureus [4]) [µg/mL]	MIC (Staphylococcus aureus [5]) [µg/mL]	MIC (Staphylococcus aureus [6]) [µg/mL]	MIC (Staphylococcus aureus [7]) [µg/mL]	MIC (Staphylococcus aureus [8]) [µg/mL]
CCC[C@@H]1C[C@@H](C(=O)N[C@@H]([C@H]2O[C@H](SC)[C@H](O)[C@@H](O)[C@H]2O)[C@H](C)Cl)N(C)C1 [CLINDAMYCIN]	0.125 (≈ 0.294 µM)	0.25 (≈ 0.588 µM)	> 16	0.125 (≈ 0.294 µM)	0.125 (≈ 0.294 µM)	0.125 (≈ 0.294 µM)	0.125 (≈ 0.294 µM)	0.25 (≈ 0.588 µM)
C[C@H]1c2cccc(O)c2C(=O)C2=C(O)[C@]3(O)C(=O)C(C(N)=O)=C(O)[C@@H](N(C)C)[C@@H]3[C@@H](O)[C@@H]21.O [DOXYCYCLINE]	2	2	0.5	0.5	0.5	0.5	0.25	8
CC[C@H]1OC(=O)[C@H](C)[C@@H](O[C@H]2C[C@@](C)(OC)[C@@H](O)[C@H](C)O2)[C@H](C)[C@@H](O[C@@H]2O[C@H](C)C[C@H](N(C)C)[C@H]2O)[C@](C)(O)C[C@@H](C)C(=O)[C@H](C)[C@@H](O)[C@]1(C)O [ERYTHROMYCIN]	> 32	> 32	> 32	> 32	1 (≈ 1.36 µM)	1 (≈ 1.36 µM)	0.5 (≈ 0.681 µM)	32 (≈ 43.6 µM)
C[C@H]1COc2c(N3CCN(C)CC3)c(F)cc3c(=O)c(C(=O)O)cn1c23.C[C@H]1COc2c(N3CCN(C)CC3)c(F)cc3c(=O)c(C(=O)O)cn1c23.O [LEVOFLOXACIN]	8	8	0.5	8	0.25	0.25	0.25	0.25
CC(=O)NC[C@H]1CN(c2ccc(N3CCOCC3)c(F)c2)C(=O)O1 [LINEZOLID]								8 (≈ 23.7 µM)
